Test results taken from ChEMBL document CHEMBL3872218, “Synthesis and T-type calcium channel-blocking effects of aryl(1,5-disubstituted-pyrazol-3-yl)methyl sulfonamides for neuropathic pain treatment” (Eur J Med Chem, 2016).

Experiments:
[1] = target: T1, Voltage-dependent T-type calcium channel subunit alpha-1G (Homo sapiens, UniProt O43497); experiment: Inhibition of Cav3.1 alpha1G (unknown origin) expressed in HEK293 cells assessed as decrease in KCl-induced depolarization mediated intracellular Ca2+ level at 10 uM by fluo3/AM based high throughput screening assay relative to control; assay type: cell-based
T1 sequence (O43497 whole entry): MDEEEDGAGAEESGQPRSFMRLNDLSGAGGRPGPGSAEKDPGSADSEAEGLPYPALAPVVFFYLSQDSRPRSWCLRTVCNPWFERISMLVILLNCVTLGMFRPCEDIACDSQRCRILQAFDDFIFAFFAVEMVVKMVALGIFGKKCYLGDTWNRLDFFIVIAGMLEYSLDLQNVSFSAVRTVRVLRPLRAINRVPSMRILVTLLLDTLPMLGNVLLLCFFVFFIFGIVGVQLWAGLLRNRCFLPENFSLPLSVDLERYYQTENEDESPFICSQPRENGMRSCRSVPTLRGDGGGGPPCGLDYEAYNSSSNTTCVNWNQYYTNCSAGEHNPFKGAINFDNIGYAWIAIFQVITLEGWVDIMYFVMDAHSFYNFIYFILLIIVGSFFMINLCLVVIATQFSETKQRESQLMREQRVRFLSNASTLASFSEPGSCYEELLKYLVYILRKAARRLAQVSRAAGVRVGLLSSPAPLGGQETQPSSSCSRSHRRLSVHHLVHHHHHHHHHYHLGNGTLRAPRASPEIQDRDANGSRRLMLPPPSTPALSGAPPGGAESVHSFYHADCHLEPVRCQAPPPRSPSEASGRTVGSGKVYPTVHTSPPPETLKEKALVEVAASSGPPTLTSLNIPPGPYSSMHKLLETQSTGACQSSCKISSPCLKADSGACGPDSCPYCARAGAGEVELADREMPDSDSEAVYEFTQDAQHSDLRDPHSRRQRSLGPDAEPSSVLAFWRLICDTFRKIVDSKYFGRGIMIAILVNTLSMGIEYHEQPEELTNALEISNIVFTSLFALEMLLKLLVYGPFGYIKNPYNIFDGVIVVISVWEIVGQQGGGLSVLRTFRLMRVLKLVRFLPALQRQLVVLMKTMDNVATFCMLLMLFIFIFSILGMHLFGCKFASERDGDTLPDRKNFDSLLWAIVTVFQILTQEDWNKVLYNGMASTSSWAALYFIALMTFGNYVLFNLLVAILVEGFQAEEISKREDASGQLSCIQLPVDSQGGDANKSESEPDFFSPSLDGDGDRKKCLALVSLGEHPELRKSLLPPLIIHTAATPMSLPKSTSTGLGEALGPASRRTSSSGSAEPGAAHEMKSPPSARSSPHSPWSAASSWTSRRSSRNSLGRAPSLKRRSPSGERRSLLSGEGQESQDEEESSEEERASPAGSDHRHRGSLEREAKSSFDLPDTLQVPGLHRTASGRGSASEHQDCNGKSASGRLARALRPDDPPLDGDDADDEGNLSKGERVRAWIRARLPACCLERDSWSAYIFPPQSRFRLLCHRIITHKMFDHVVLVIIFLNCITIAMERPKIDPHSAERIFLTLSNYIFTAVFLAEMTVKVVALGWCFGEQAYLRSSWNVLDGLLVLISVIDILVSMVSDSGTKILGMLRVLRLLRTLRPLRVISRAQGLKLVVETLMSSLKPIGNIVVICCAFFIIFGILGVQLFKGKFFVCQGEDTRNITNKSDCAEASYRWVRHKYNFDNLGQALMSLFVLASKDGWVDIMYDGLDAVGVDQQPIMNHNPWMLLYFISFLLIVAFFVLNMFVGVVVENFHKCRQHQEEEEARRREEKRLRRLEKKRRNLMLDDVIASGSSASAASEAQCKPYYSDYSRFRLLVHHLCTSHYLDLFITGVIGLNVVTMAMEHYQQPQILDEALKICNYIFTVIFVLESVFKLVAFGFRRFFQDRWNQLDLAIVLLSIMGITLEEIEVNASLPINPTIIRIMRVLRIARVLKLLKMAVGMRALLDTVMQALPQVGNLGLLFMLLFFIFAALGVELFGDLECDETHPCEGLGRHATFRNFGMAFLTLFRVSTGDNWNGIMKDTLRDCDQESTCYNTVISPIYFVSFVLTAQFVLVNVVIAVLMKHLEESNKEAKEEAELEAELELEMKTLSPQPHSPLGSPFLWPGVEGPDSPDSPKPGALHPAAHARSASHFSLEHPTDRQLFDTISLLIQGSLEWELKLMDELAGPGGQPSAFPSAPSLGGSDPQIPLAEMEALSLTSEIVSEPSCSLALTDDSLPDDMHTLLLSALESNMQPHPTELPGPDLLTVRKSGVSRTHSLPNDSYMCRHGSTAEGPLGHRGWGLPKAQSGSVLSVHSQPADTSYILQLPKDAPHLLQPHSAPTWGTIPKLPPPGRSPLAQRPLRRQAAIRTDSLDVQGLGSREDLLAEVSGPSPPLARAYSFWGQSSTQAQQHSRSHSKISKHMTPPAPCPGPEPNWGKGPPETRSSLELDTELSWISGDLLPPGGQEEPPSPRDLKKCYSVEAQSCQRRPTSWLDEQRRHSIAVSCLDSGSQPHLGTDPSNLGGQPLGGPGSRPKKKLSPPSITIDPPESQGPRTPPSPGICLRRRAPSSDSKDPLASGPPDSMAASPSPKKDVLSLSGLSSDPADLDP
Method in brief: (§1)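 HEK293 cells stably expressing Cav3.1 or Cav3.2 plated at 4 × 10⁴ cells/well and used the next day. Loaded 60 min at room temperature with […] fluo3/AM plus 0.001% Pluronic F-127 in HEPES-buffered saline (1.8 mM CaCl₂, pH 7.4). Ca²⁺ fluorescence read on FDSS6000 as % inhibition, compound at […].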

[2] = target: T2, Voltage-dependent T-type calcium channel subunit alpha-1H (Homo sapiens, UniProt O95180); experiment: Inhibition of Cav3.2 alpha1H (unknown origin) expressed in HEK293 cells assessed as decrease in KCl-induced depolarization mediated intracellular Ca2+ level at 10 uM by fluo3/AM based high throughput screening assay relative to control; assay type: cell-based; method in brief: as §1
T2 sequence (O95180 whole entry): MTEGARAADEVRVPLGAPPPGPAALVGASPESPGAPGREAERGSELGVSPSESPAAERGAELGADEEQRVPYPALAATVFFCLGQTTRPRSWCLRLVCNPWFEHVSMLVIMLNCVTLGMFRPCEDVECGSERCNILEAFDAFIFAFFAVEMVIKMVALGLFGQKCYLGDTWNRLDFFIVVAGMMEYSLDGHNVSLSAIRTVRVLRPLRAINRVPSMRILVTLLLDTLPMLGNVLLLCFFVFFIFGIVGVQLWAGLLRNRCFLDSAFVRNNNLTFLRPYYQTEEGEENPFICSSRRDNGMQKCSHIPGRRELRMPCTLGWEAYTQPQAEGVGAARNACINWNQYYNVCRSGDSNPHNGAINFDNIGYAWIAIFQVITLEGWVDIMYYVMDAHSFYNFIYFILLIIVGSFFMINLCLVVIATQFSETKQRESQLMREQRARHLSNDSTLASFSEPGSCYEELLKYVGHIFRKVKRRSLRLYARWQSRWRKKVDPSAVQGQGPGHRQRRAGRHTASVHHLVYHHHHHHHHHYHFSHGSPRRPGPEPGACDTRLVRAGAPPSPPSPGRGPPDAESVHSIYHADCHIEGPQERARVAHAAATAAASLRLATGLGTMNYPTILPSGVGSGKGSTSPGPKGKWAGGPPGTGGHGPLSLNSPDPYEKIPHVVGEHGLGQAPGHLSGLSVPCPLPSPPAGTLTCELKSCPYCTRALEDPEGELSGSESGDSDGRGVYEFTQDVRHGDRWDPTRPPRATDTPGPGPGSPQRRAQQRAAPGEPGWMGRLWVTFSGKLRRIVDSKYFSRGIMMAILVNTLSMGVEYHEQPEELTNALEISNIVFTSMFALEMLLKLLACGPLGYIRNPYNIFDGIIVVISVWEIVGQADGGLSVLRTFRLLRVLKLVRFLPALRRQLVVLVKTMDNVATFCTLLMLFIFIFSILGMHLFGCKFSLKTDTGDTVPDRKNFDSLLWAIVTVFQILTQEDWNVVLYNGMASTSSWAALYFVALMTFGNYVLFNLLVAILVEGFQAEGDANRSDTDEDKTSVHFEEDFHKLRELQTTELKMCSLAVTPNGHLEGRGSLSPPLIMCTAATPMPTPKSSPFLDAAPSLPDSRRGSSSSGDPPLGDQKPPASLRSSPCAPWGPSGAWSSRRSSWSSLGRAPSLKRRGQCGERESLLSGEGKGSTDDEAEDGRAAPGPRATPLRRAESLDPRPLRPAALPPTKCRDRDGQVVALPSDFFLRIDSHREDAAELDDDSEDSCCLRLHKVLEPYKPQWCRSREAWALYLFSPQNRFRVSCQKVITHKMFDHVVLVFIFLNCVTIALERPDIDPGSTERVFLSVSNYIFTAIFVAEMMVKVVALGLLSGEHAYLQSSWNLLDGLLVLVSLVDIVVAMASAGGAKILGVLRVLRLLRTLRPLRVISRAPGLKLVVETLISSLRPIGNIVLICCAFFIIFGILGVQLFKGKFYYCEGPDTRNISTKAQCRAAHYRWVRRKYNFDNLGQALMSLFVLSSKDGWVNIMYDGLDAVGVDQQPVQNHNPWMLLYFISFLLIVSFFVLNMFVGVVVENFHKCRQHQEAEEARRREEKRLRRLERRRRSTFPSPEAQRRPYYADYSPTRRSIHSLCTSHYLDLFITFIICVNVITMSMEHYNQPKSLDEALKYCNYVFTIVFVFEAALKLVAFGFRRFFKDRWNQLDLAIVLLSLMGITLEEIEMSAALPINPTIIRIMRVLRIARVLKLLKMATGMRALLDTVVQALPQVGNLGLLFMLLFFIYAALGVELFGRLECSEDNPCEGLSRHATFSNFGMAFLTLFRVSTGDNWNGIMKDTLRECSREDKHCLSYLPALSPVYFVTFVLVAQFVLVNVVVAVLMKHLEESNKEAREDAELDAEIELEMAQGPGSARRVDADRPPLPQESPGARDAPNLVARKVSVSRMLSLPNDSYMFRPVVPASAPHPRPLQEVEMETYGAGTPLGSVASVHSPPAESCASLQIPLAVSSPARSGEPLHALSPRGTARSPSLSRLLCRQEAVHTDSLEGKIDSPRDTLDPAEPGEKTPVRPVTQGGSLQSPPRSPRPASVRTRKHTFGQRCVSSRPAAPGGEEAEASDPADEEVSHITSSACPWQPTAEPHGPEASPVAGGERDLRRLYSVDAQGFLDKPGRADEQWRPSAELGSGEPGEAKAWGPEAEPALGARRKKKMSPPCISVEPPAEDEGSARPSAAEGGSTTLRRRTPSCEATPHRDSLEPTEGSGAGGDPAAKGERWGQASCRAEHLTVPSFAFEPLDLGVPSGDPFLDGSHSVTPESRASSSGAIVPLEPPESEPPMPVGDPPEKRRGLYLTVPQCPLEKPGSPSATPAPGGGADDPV

[3] = organism: Rattus norvegicus; experiment: Inhibition of voltage dependent T-type Ca2+ channel in Wistar rat cerebral cortex assessed as reduction in transient inward Ca2+ current at -60 mV holding potential at 500 uM by whole-cell patch clamp method relative to control
[4] = system: N1E-115; experiment: Inhibition of voltage dependent T-type Ca2+ channel in mouse N1E-115 cells assessed as reduction in transient inward Ca2+ current at 50 uM by whole-cell patch clamp method relative to control; assay type: cell-based
[5] = system: Rattus norvegicus; experiment: Antineuropathic pain activity in rat spinal nerve ligation model assessed as effect on cold allodynia by measuring frequency of paw withdrawal at 100 mg/kg, po measured at 3 hrs relative to gabapentin; assay type: functional
Method in brief: (§2)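 Spinal nerve ligation rats tested 2 weeks after nerve surgery, 100 mg/kg oral, n = 4 per group. Behaviour re-tested at 1, 3 and 5 h after dosing. Mechanical allodynia: von Frey filament applied five times, every 3–4 s, to the hind paw on a wire mesh floor. Cold allodynia: acetone applied to the plantar hind paw on a metal mesh floor.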

[6] = system: Rattus norvegicus; experiment: Antineuropathic pain activity in rat spinal nerve ligation model assessed as effect on mechanical allodynia by measuring frequency of paw withdrawal at 100 mg/kg, po measured at 5 hrs relative to gabapentin; assay type: functional; method in brief: as §2
[7] = system: Rattus norvegicus; experiment: Antineuropathic pain activity in rat spinal nerve ligation model assessed as effect on mechanical allodynia by measuring frequency of paw withdrawal at 100 mg/kg, po measured at 1 hr relative to control; assay type: functional; method in brief: as §2
[8] = system: Rattus norvegicus; experiment: Antineuropathic pain activity in rat spinal nerve ligation model assessed as effect on mechanical allodynia by measuring frequency of paw withdrawal at 100 mg/kg, po measured at 5 hrs relative to control; assay type: functional; method in brief: as §2
[9] = target: Voltage-gated inwardly rectifying potassium channel KCNH2 (Homo sapiens, UniProt Q12809); experiment: Inhibition of human ERG expressed in CHOK1 cells by whole-cell patch clamp method; assay type: cell-based, CHO-K1
[10] = system: Rattus norvegicus; experiment: Antineuropathic pain activity in rat spinal nerve ligation model assessed as effect on cold allodynia by measuring frequency of paw withdrawal at 100 mg/kg, po measured at 1 hr relative to control; assay type: functional; method in brief: as §2
[11] = system: Rattus norvegicus; experiment: Poteny index, ratio of test compound to mibefradil antineuropathic pain activity in rat spinal nerve ligation model assessed as effect on mechanical allodynia by measuring frequency of paw withdrawal at 100 mg, po measured after 1 hr; assay type: functional
[12] = system: Rattus norvegicus; experiment: Antineuropathic pain activity in rat spinal nerve ligation model assessed as effect on cold allodynia by measuring frequency of paw withdrawal at 100 mg/kg, po measured at 1 hr relative to gabapentin; assay type: functional; method in brief: as §2
[13] = system: Rattus norvegicus; experiment: Antineuropathic pain activity in rat spinal nerve ligation model assessed as effect on cold allodynia by measuring frequency of paw withdrawal at 100 mg/kg, po measured at 5 hrs relative to control; assay type: functional; method in brief: as §2
[14] = Metabolic stability in human liver microsomes assessed as compound remaining at 1 uM in presence of NADPH as cofactor by LC-MS/MS method; assay type: ADME; conditions: read-out: Stability
Method in brief: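 Pooled mixed-gender human liver microsomes incubated with compound at 37 °C with NADPH as cofactor. Result given as % parent compound remaining.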

[15] = target: T3, CYP1A2 (Homo sapiens, UniProt P05177); experiment: Inhibition of human CYP1A2 assessed as remaining activity at 10 uM using vivid CYP450 substrate measured after 15 mins by fluorescence assay relative to alpha-naphthoflavon; assay type: ADME; conditions: probe vivid CYP450 substrate, read-out: Activity
T3 sequence (P05177 whole entry): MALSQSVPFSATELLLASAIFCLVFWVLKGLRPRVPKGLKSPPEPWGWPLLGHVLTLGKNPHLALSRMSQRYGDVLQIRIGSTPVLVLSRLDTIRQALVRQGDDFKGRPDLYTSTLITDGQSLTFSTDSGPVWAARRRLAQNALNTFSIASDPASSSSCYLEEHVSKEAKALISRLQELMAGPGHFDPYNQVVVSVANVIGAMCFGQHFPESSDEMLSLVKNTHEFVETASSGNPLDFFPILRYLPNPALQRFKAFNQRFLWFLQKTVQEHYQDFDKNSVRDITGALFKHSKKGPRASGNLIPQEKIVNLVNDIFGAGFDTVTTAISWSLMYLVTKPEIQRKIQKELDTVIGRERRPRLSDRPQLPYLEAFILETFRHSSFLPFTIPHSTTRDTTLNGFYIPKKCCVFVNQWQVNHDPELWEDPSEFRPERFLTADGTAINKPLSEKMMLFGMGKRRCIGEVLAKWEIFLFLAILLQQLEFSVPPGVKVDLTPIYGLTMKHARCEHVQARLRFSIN
Method in brief: (§3)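 Vivid fluorescence CYP assay: test compound at […] in water, mixed with BACULOSOMES master pre-mix and regeneration system, preincubated 15 min at 37 °C. Reaction started with Vivid substrate and NADPH. Remaining activity read by fluorescence as % of control, triplicate, mean ± SD. Isoform-specific reference inhibitors: α-naphthoflavone (1A2), sulfaphenazole (2C9), quinidine (2D6), ketoconazole (3A4).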

[16] = target: CYP2C9 (Homo sapiens, UniProt P11712); experiment: Inhibition of human CYP2C9 assessed as remaining activity at 10 uM using vivid CYP450 substrate measured after 15 mins by fluorescence assay relative to sulfaphenazol; assay type: ADME; conditions: probe vivid CYP450 substrate, read-out: Activity; method in brief: as §3
[17] = target: T2, Voltage-dependent T-type calcium channel subunit alpha-1H; experiment: Inhibition of Cav3.2 alpha1H (unknown origin) expressed in HEK293 cells by whole-cell patch clamp method; assay type: cell-based
Method in brief: (§4)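 Whole-cell patch clamp on HEK293 cells expressing Cav3.1 or Cav3.2. T-type currents evoked every 15 s by a 50-ms step from −100 mV to −30 mV. External solution (mM): 140 NaCl, 2 CaCl₂, 10 HEPES, 10 glucose, pH 7.4.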

[18] = system: Rattus norvegicus; experiment: Antineuropathic pain activity in rat spinal nerve ligation model assessed as effect on cold allodynia by measuring frequency of paw withdrawal at 100 mg/kg, po measured at 3 hrs relative to control; assay type: functional; method in brief: as §2
[19] = system: Rattus norvegicus; experiment: Antineuropathic pain activity in rat spinal nerve ligation model assessed as effect on mechanical allodynia by measuring frequency of paw withdrawal at 100 mg/kg, po measured at 1 hr relative to gabapentin; assay type: functional; method in brief: as §2
[20] = organism: Homo sapiens; experiment: Inhibition of N-type Ca2+ channel (unknown origin) at 10 uM by whole-cell patch clamp method relative to control
[21] = system: Rattus norvegicus; experiment: Antineuropathic pain activity in rat spinal nerve ligation model assessed as effect on cold allodynia by measuring frequency of paw withdrawal at 100 mg/kg, po measured at 5 hrs relative to gabapentin; assay type: functional; method in brief: as §2
[22] = system: Rattus norvegicus; experiment: Antineuropathic pain activity in rat spinal nerve ligation model assessed as effect on mechanical allodynia by measuring frequency of paw withdrawal at 100 mg/kg, po measured at 3 hrs relative to gabapentin; assay type: functional; method in brief: as §2
[23] = system: Rattus norvegicus; experiment: Antineuropathic pain activity in rat spinal nerve ligation model assessed as effect on mechanical allodynia by measuring frequency of paw withdrawal at 100 mg/kg, po measured at 3 hrs relative to control; assay type: functional; method in brief: as §2
[24] = target: CYP3A4 (Homo sapiens, UniProt P08684); experiment: Inhibition of human CYP3A4 assessed as remaining activity at 10 uM using vivid CYP450 substrate measured after 15 mins by fluorescence assay relative to ketoconazole; assay type: ADME; conditions: probe vivid CYP450 substrate, read-out: Activity; method in brief: as §3
[25] = target: T1, Voltage-dependent T-type calcium channel subunit alpha-1G; experiment: Inhibition of Cav3.1 alpha1G (unknown origin) expressed in HEK293 cells by whole-cell patch clamp method; assay type: cell-based; method in brief: as §4
[26] = target: CYP2D6 (Homo sapiens, UniProt P10635); experiment: Inhibition of human CYP2D6 assessed as remaining activity at 10 uM using vivid CYP450 substrate measured after 15 mins by fluorescence assay relative to quinidine; assay type: ADME; conditions: probe vivid CYP450 substrate, read-out: Activity; method in brief: as §3
[27] = system: Rattus norvegicus; experiment: Poteny index, ratio of test compound to gabapentin antineuropathic pain activity in rat spinal nerve ligation model assessed as effect on mechanical allodynia by measuring frequency of paw withdrawal at 100 mg, po measured after 1 hr; assay type: functional

SMILES | inhibition [1] | inhibition [2] | MPE [7] | MPE [8] | MPE [10] | MPE [13] | MPE [18] | MPE [23] | further results
CC(C)Cc1cc(CNS(=O)(=O)c2cccc3ccccc23)nn1-c1ccccc1 | 24.3% | 25.2% |  |  |  |  |  |  | 
NS(=O)(=O)Cc1noc2ccccc12 |  |  |  |  |  |  |  |  | inhibition [3]: 60%; inhibition [4]: 40%
CC(C)Cc1cc(CNS(=O)(=O)c2ccccc2)nn1-c1ccccc1 | 61.4% | 63.9% | 45.95% | 30.91% | 103.9% | 74.17% | 81.73% | 36.45% | MPE [5]: 101.52%; MPE [6]: 68.26%; IC50 [9]: 21 µM; Ratio [11]: 3; MPE [12]: 236.08%; remaining at 1 µM [14]: 13.9%; activity at 0.25 h, 10 µM [15]: 36.6%; activity at 0.25 h, 10 µM [16]: 38.4%; IC50 [17]: 5.8 µM; MPE [19]: 416.59%; inhibition [20]: 38.2%; MPE [21]: 169.88%; MPE [22]: 64.01%; activity at 0.25 h, 10 µM [24]: 69.6%; IC50 [25]: 5.65 µM; activity at 0.25 h, 10 µM [26]: 208%; Ratio [27]: 3
Cc1cc(I)ccc1S(=O)(=O)NCc1cc(CC(C)C)n(-c2ccccc2)n1 | 22.6% | 26.6% |  |  |  |  |  |  | 
CC(C)Cc1cc(CNS(=O)(=O)c2cccc3cccnc23)nn1-c1ccccc1 | 29.8% | 61.4% |  |  |  |  |  |  | 
CC(C)Cc1cc(CNS(=O)(=O)c2c(Cl)cccc2Cl)nn1-c1ccccc1 | 36.9% | 56% |  |  |  |  |  |  | 
NCC1(CC(=O)O)CCCCC1 [GABAPENTIN] |  |  | 11.03% | 45.28% | 44.01% | 43.66% | 80.51% | 56.94% | 
CC(C)Cc1cc(CNS(=O)(=O)c2c(F)cccc2F)nn1-c1ccccc1 | 45.1% | 69.3% |  |  |  |  |  |  | 
COCC(=O)O[C@]1(CCN(C)CCCc2nc3ccccc3[nH]2)CCc2cc(F)ccc2[C@@H]1C(C)C [MIBEFRADIL] |  |  | 17.29% | 41.76% | 25.25% | 63.33% | 34.77% | 41.44% | MPE [5]: 43.19%; MPE [6]: 92.23%; MPE [12]: 57.37%; MPE [19]: 156.75%; MPE [21]: 145.05%; MPE [22]: 72.78%
